# This is a sample that favours compounds with a hit; in the whole collection about 5.9% have one here.
# T cruzi growth-1: T. cruzi intracellular proliferation inhibitors, primary screen, cell-based, beta-gal Tulahuen parasites, NIH3T3 host, luminescence | 5.9% of 77,000 active | T. cruzi beta-gal in NIH3T3, GalScreen luminescence, 90 h | AID 624255, 2012 | inhibition, % at 8.34 µM;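 active = mean inhibition above about 93%, with at least 55% of replicates each passing it, limit read from the data, passing the limit was not always enough; inconclusive = only one of those two conditions holds; inactive = neither condition holds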
# GASC1 inh: inhibitors of GASC-1 (KDM4C) histone demethylase, primary screen, biochemical, single concentration HTS; GST-KDM4C 2-372, H3K9me3 peptide, LANCE TR-FRET; inhibition, % at 12.5 µM; Lysine-specific demethylase 4C (Homo sapiens), Q9H3R0; 0.15% of 96,000 active; AID 720574, 2013;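 active = mean replicate inhibition above about 25%, with at least 55% of replicates also reaching it, limit read from the data, passing the limit was not always enough; inconclusive = only one of those two conditions met; inactive = neither condition met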
# Target sequence (Q9H3R0 2-372 limits assumed): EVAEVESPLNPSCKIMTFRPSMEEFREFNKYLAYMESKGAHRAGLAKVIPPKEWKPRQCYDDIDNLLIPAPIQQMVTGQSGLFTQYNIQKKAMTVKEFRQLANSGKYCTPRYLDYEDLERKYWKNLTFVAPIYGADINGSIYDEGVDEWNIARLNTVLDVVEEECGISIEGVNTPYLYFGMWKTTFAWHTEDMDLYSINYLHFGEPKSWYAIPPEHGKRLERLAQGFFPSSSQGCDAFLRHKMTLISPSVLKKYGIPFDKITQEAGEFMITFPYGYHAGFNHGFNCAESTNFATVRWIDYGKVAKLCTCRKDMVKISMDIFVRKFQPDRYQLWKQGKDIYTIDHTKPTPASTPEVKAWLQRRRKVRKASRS
#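 Material: GST-tagged GASC-1 (JMJD2C) catalytic fragment, aa 2-372. Input: enzyme final amount 10 nM. Medium: HEPES buffer, pH 7.5, plus ascorbate. Reagent: H3K9me3 peptide substrate, Fe(II), 2-oxoglutarate. Doses: single dose. Times: reaction 30 min RT, detection step 1 h RT. Measured by: LANCE TR-FRET. Evaluation: Fall in 671/618 emission ratio as inhibition.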
# IDH1 mut inh: inhibitors of IDH1 R132H reductase, primary screen, biochemical, plate reader, single point. AID 624101, 2012. diaphorase/resazurin fluorescence, 60 min. inhibition, % at 10 µM. 0.18% of 70,000 active; in the data active = inhibition above about 34%; inconclusive = no clear call, values can overlap the other calls; inactive = below about 11%
# Pf Dd2 growth: P. falciparum Dd2 growth inhibitors, primary screen, SYBR Green fluorescence, single dose replicates; activity change, % at 10 µM; 2.3% of 94,000 active; 72 h; active compounds read low; in the data active = activity change below about -80%; inconclusive = no clear call, values can overlap the other calls
# T cruzi growth-2: T. cruzi intracellular proliferation inhibitors, confirmation, cell-based, NIH3T3 host, beta-gal parasite, luminescence, cherry-pick; shares compounds with T cruzi growth-1; T. cruzi beta-gal in NIH3T3, GalScreen luminescence, 90 h; inhibition, % at 8.35 µM; 72% of 5,600 active; AID 651739, 2012;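 active = mean replicate inhibition above about 95% and at least 55% of replicates individually reaching it, limit read from the data; inconclusive = only one of the two criteria is met; inactive = neither criterion is met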
# T cruzi growth-3: inhibitors of intracellular T. cruzi replication, confirmation, NIH3T3 host cells, beta-gal parasites, cherry-pick, set 2; shares compounds with T cruzi growth-1; T. cruzi beta-gal in NIH3T3, GalScreen luminescence, 90 h; inhibition, % at 2.09 µM; 21% of 5,600 active; AID 651740, 2012;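 active = mean inhibition above about 95%, with at least 55% of replicates also reaching it, limit read from the data; inconclusive = meets just one of the two conditions; inactive = meets neither condition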
# NIH3T3 tox: cytotoxicity in mouse NIH/3T3 fibroblasts, confirmation, cytotoxicity control for T. cruzi proliferation inhibitor project, cell-based, cherry-pick, single point; shares compounds with T cruzi growth-1; NIH/3T3 viability, CellTiter-Glo ATP luminescence, 90 h; cytotoxicity (signal decrease), % at 8.35 µM; 14% of 5,600 active; AID 651742, 2012;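 active = mean signal decrease across replicates above about 35% based on untreated-well scatter, with enough replicates individually passing, limit read from the data; inconclusive = no rule stated though some were filed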
# NIH3T3 tox 2: NIH/3T3 fibroblast cytotoxicity, confirmation, cytotoxicity control, cell-based, cherry-pick, single point, set 2. shares compounds with T cruzi growth-1. NIH/3T3 viability, CellTiter-Glo ATP luminescence, 90 h. inhibition, % at 24.9 µM. 56% of 5,600 active. AID 651744, 2012;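 active = mean loss of cell viability signal at or above a set limit, and enough replicates individually reaching it; inconclusive = meets only the mean limit or only the replicate share; inactive = meets neither condition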
# A number is an active result; 0 = inactive; ? = inconclusive; - = no result shown; ! = not confirmed by another sample.
SMILES,T cruzi growth-1,GASC1 inh,IDH1 mut inh,Pf Dd2 growth,T cruzi growth-2,T cruzi growth-3,NIH3T3 tox,NIH3T3 tox 2
C[C@H]1CN([C@@H](C)CO)C(=O)c2cccc(NC(=O)CCCCCC(=O)Nc3ccccc3N)c2O[C@@H]1CN(C)Cc1ccc2c(c1)OCO2,127,0,-,-92,107,108,0,25
COc1ccccc1NC(=O)NCCc1ccncc1,-,-,0,-,-,-,-,-
CC(C)C#Cc1ccc2c(c1)O[C@H](CN(C)C(=O)C1CCCCC1)[C@H](C)CN([C@H](C)CO)S2(=O)=O,100,0,-,0,108,0,0,105
CC(C)NC(=O)N1CCCCN2[C@H](CO)[C@@H](c3ccc(C#Cc4ccccc4F)cc3)[C@H]2C1,112,0,-,0,100,0,0,103
O=C(Cn1cnc2sc(-c3ccccc3)cc2c1=O)Nc1ccc(F)c(Cl)c1,-,-,0,-,-,-,-,-
COc1ccccc1C(=O)Nc1ccc2c(c1)C(=O)N(C)[C@H]1CC[C@H](CC(=O)Nc3cccc(C(C)C)c3)O[C@@H]1CO2,?,0,-,-,106,0,0,0
C[C@H](CO)N1C[C@H](C)[C@H](CN(C)C(=O)Nc2ccc(N3CCCCC3)cc2)OCc2cnnn2CCCC1=O,0,0,0,0,-,-,-,-
C[C@H]1CN([C@@H](C)CO)S(=O)(=O)c2ccc(C#CCN(C)C)cc2O[C@@H]1CN(C)C(=O)C1CCC1,105,0,-,0,106,0,0,0
CCOc1ccc(NS(=O)(=O)c2cc(C(=O)O)ccc2OC)cc1,-,-,0,-,-,-,-,-
O=c1c2ccccc2[nH]c(=S)n1CCCN1CCN(Cc2ccccc2)CC1,-,-,0,-,-,-,-,-
Cc1ccc(S(=O)(=O)NCCSc2nnc(Nc3ccccc3)s2)cc1,-,-,0,-,-,-,-,-
Cc1cc(C)c(C)c(OCC(=O)NCc2cccnc2)c1,-,-,0,-,-,-,-,-
S=c1[nH]nc(Cn2c(-c3ccccn3)nc3ccccc32)n1-c1cc(Cl)cc(Cl)c1,-,-,0,-,-,-,-,-
C[C@@H]1CCCCO[C@@H](CN(C)C(=O)C2CCCCC2)[C@@H](C)CN([C@H](C)CO)C(=O)c2cc(NC(=O)Nc3ccc(F)cc3)ccc2O1,0,0,-,0,-,-,-,-
COCC(=O)N1CC2(C1)CN(Cc1cc(F)ccc1F)[C@@H](CO)c1[nH]c3cc(OC)ccc3c12,-,0,-,0,-,-,-,-
OC[C@@H]1[C@H](c2ccc(Br)cc2)[C@H]2CN(Cc3ccccn3)CCCCN12,97.0,0,-,0,99.2,0,0,0
CN(C)C(=O)c1cccc(-c2ccc([C@H]3[C@@H](CO)N4CCCCN(C(=O)C5CCC5)C[C@H]34)cc2)c1,?,0,-,0,106.6,0,0,0
COc1ccccc1C#Cc1cnc2c(c1)C(=O)N([C@@H](C)CO)C[C@H](C)[C@H](CN(C)C(=O)CC1CC1)O2,0,0,0,0,-,-,-,-
O=S(=O)(c1cccs1)N1CCCCN2[C@H](C1)[C@H](c1ccc(C3=CCCCC3)cc1)[C@@H]2CO,120,-,-,0,109,0,0,?
C[C@H](CO)N1C[C@H](C)[C@H](CN(C)C(=O)C2CCCCC2)OCCCC[C@H](C)Oc2ccc(NC(=O)c3ccncc3)cc2C1=O,0,0,0,0,-,-,-,-
Cc1ccc(O)c(NC(=O)CCN2C(=O)c3ccccc3C2=O)c1,-,-,0,-,-,-,-,-
COc1cccc(S(=O)(=O)N2CCC3(CC2)CN(C(=O)Nc2ccc(F)cc2)[C@H](CO)c2[nH]c4cc(OC)ccc4c23)c1,-,0,-,0,-,-,-,-
CC(C)CC#Cc1ccc2c(c1)O[C@@H](CN(C)Cc1ccccc1)[C@H](C)CN([C@H](C)CO)S2(=O)=O,0,0,0,0,-,-,-,-
C[C@H]1CN([C@@H](C)CO)C(=O)c2cc(/C=C/c3ccccc3)cnc2O[C@@H]1CN(C)S(=O)(=O)c1ccccc1,127,0,-,0,106,0,0,?
C[C@H](CO)N1C[C@H](C)[C@@H](CN(C)C(=O)CC2CC2)Oc2cc(C#CCC3CCCC3)ccc2S1(=O)=O,116,0,0,0,?,102,0,104
SMILES,T cruzi growth-1,GASC1 inh,IDH1 mut inh,Pf Dd2 growth,T cruzi growth-2,T cruzi growth-3,NIH3T3 tox,NIH3T3 tox 2
COc1ccc2c3c(n(C)c2c1)[C@@H](CO)NCC31CN(C(=O)c2ccc(F)cc2)C1,-,-,-,0,-,-,-,-
COc1ccc(S(=O)(=O)Nc2ccc3c(c2)C(=O)N([C@@H](C)CO)C[C@H](C)[C@H](CN(C)Cc2ccc(-c4ccccc4)cc2)O3)cc1,?,0,0,0,103.5,0,0,88.0
C[C@@H]1CN([C@H](C)CO)C(=O)c2cc(NS(=O)(=O)c3ccc(F)cc3)ccc2O[C@@H](C)CCCCO[C@H]1CN(C)C(=O)C1CCCCC1,?,0,-,0,101,0,0,0
O=C(CSc1nnc(-c2cccnc2)o1)c1ccc2c(c1)OCCO2,-,-,0,-,-,-,-,-
COC(=O)C[C@H]1CC[C@H]2[C@H](COc3ccc(NS(=O)(=O)c4ccc(F)cc4)cc3C(=O)N2C)O1,97,0,-,0,0,0,0,0
O=C(COc1ccc(Cl)cc1CO)Nc1ccccc1F,-,-,0,-,-,-,-,-
OC[C@H]1Nc2ccc(C#Cc3ccc(F)cc3)cc2[C@@H]2[C@H]1CCN2Cc1ccc2c(c1)OCO2,?,0,-,0,103,97,40,104
CO[C@@H]1CN(C)C(=O)c2cc(NC(=O)c3cc(C)on3)ccc2OC[C@@H](C)N(S(=O)(=O)c2cccc(C)c2)C[C@H]1C,0,0,0,0,-,-,-,-
COc1ccc(S(=O)(=O)N2CCCCN3[C@H](C2)[C@H](c2ccc(C#CC4CC4)cc2)[C@@H]3CO)cc1,124,0,-,0,106,0,0,0
COc1ccc(Cl)cc1NC(=O)Cn1cnc2sc3c(c2c1=O)CCC(C)C3 (stereo not given),-,-,0,-,-,-,-,-
C[C@H]1CN([C@@H](C)CO)S(=O)(=O)c2ccc(-c3ccncc3)cc2O[C@H]1CN(C)C(=O)c1cccc(F)c1,105,0,0,0,102!,0,0,0
C[C@@H]1CN([C@@H](C)CO)C(=O)c2cc(NC(=O)c3ccccc3)ccc2O[C@@H](C)CCCCO[C@@H]1CN(C)Cc1ccccc1,0,0,-,0,-,-,-,-

# Screening results (PubChem BioAssay)
